# Key:
# Assay type in all cases: functional
# [1] = system: Staphylococcus epidermidis; assay: Antimicrobial activity against Staphylococcus epidermidis 11 after 24 hrs
# How it was run: (§1)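 MIC by dilution in nutrient broth. Anaerobic organisms were incubated in an anaerobic cabinet. Controls were the same organisms incubated without test compound.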
# [2] = system: Clostridioides difficile; assay: Antimicrobial activity against Clostridium difficile Z66 after 48 hrs
# How it was run: (§2)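 Anaerobes incubated in an anaerobic cabinet for broth MIC determination. Drug-free incubations of the same organisms served as controls. Value is the minimum inhibitory concentration.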
# [3] = system: Staphylococcus aureus; assay: Antimicrobial activity against Staphylococcus aureus T1 after 24 hrs; how it was run: as §1
# [4] = system: Clostridioides difficile; assay: Antimicrobial activity against Clostridium difficile O27 after 48 hrs; how it was run: as §2
# [5] = system: Clostridioides difficile; assay: Antimicrobial activity against Clostridium difficile Z162 after 48 hrs; how it was run: as §2
# [6] = system: Clostridioides difficile; assay: Antimicrobial activity against Clostridium difficile Z1577 after 48 hrs; how it was run: as §2
# [7] = system: Clostridioides difficile; assay: Antimicrobial activity against Clostridium difficile Z1568 after 48 hrs; how it was run: as §2
# [8] = system: Staphylococcus aureus; assay: Antimicrobial activity against methicillin-resistant Staphylococcus aureus B1 after 24 hrs; how it was run: as §1
# [9] = system: Clostridioides difficile; assay: Antimicrobial activity against Clostridium difficile Z251 after 48 hrs; how it was run: as §2
# [10] = system: Clostridioides difficile; assay: Antimicrobial activity against Clostridium difficile Z164 after 48 hrs; how it was run: as §2
# [11] = system: Candida albicans; assay: Antimicrobial activity against Candida albicans 1013781
# [12] = system: Clostridioides difficile; assay: Antimicrobial activity against Clostridium difficile Z1579 after 48 hrs; how it was run: as §2
# [13] = system: Staphylococcus aureus; assay: (§3) Antimicrobial activity against Staphylococcus aureus H1 after 24 hrs; how it was run: as §1
# [14] = system: Clostridioides difficile; assay: Antimicrobial activity against Clostridium difficile Z179 after 48 hrs; how it was run: as §2
# [15] = system: Staphylococcus epidermidis; assay: Antimicrobial activity against Staphylococcus epidermidis 3 after 24 hrs; how it was run: as §1
# [16] = system: Clostridioides difficile; assay: Antimicrobial activity against Clostridium difficile Z176 after 48 hrs; how it was run: as §2
# [17] = system: Staphylococcus aureus; assay: Antimicrobial activity against methicillin-sensitive Staphylococcus aureus A2 after 24 hrs; how it was run: as §1
# [18] = system: Cutibacterium acnes; assay: Antimicrobial activity against Propionibacterium acnes C3 after 48 hrs; how it was run: as §1
# [19] = system: Candida albicans; assay: Antimicrobial activity against Candida albicans 1015391
# [20] = system: Clostridioides difficile; assay: Antimicrobial activity against Clostridium difficile Z167 after 48 hrs; how it was run: as §2
# [21] = system: Clostridioides difficile; assay: Antimicrobial activity against Clostridium difficile Z172 after 48 hrs; how it was run: as §2
# [22] = system: Cutibacterium acnes; assay: Antimicrobial activity against Propionibacterium acnes D1 after 48 hrs; how it was run: as §1
# [23] = system: Clostridioides difficile; assay: Antimicrobial activity against Clostridium difficile Z161 after 48 hrs; how it was run: as §2
# [24] = system: Clostridioides difficile; assay: Antimicrobial activity against Clostridium difficile Z158 after 48 hrs; how it was run: as §2
# [25] = system: Acinetobacter sp.; assay: Antimicrobial activity against Acinetobacter sp.1
# [26] = system: Acinetobacter sp.; assay: Antimicrobial activity against Acinetobacter sp.2
# [27] = system: Clostridioides difficile; assay: Antimicrobial activity against Clostridium difficile Z229 after 48 hrs; how it was run: as §2
# [28] = system: Clostridioides difficile; assay: Antimicrobial activity against Clostridium difficile Z177 after 48 hrs; how it was run: as §2
# [29] = system: Staphylococcus aureus; assay: Antimicrobial activity against methicillin-resistant Staphylococcus aureus A1 after 24 hrs; how it was run: as §1
# [30] = system: Staphylococcus aureus; assay: Antimicrobial activity against methicillin-resistant Staphylococcus aureus C3 after 24 hrs; how it was run: as §1
# [31] = system: Staphylococcus epidermidis; assay: Antimicrobial activity against Staphylococcus epidermidis 9 after 24 hrs; how it was run: as §1
# [32] = system: Cutibacterium acnes; assay: Antimicrobial activity against Propionibacterium acnes B5 after 48 hrs; how it was run: as §2
# [33] = system: Cutibacterium acnes; assay: Antimicrobial activity against Propionibacterium acnes B3 after 24 hrs
# [34] = system: Clostridioides difficile; assay: Antimicrobial activity against Clostridium difficile Z163 after 48 hrs; how it was run: as §2
# [35] = system: Candida albicans; assay: Antimicrobial activity against Candida albicans 1012155
# [36] = system: Staphylococcus aureus; assay: as §3; how it was run: as §1; remark: listed apart in the source
# [37] = system: Staphylococcus epidermidis; assay: Antimicrobial activity against Staphylococcus epidermidis RP62A after 24 hrs; how it was run: as §1
# [38] = system: Clostridioides difficile; assay: Antimicrobial activity against Clostridium difficile Z150 after 48 hrs; how it was run: as §2
# [39] = system: Staphylococcus aureus; assay: Antimicrobial activity against Staphylococcus aureus ATCC 6538 after 24 hrs; settings: ATCC 6538, 24 h; how it was run: as §1
# [40] = system: Clostridioides difficile; assay: Antimicrobial activity against Clostridium difficile Z160 after 48 hrs; how it was run: as §2
# [41] = system: Staphylococcus aureus; assay: Antimicrobial activity against Staphylococcus aureus K1 after 24 hrs; how it was run: as §1
# [42] = system: Staphylococcus aureus; assay: Antimicrobial activity against methicillin-sensitive Staphylococcus aureus A3 after 24 hrs; how it was run: as §1
# [43] = system: Staphylococcus epidermidis; assay: Antimicrobial activity against Staphylococcus epidermidis NCTC 11047 after 24 hrs; settings: NCTC 11047, 24 h; how it was run: as §1
# [44] = system: Cutibacterium acnes; assay: Antimicrobial activity against Propionibacterium acnes NCTC 737 after 48 hrs; settings: NCTC 737, 48 h; how it was run: as §1
# [45] = system: Clostridioides difficile; assay: Antimicrobial activity against Clostridium difficile Z173 after 48 hrs; how it was run: as §2
# [46] = system: Clostridioides difficile; assay: Antimicrobial activity against Clostridium difficile Z159 after 48 hrs; how it was run: as §2
# [47] = system: Clostridioides difficile; assay: Antimicrobial activity against Clostridium difficile Z16 after 48 hrs; how it was run: as §2
# [48] = system: Staphylococcus aureus; assay: Antimicrobial activity against Staphylococcus aureus V1 after 24 hrs; how it was run: as §1
# [49] = system: Candida albicans; assay: Antimicrobial activity against Candida albicans 1009116
# [50] = system: Clostridioides difficile; assay: Antimicrobial activity against Clostridium difficile Z387 after 48 hrs; how it was run: as §2
# [51] = system: Acinetobacter sp.; assay: Antimicrobial activity against Acinetobacter sp.3
# [52] = system: Staphylococcus aureus; assay: Antimicrobial activity against methicillin-resistant Staphylococcus aureus D1 after 24 hrs; how it was run: as §1
# [53] = system: Clostridioides difficile; assay: Antimicrobial activity against Clostridium difficile NCTC 11204 after 48 hrs; settings: NCTC 11204, 48 h; how it was run: as §2
# [54] = system: Clostridioides difficile; assay: Antimicrobial activity against Clostridium difficile Z175 after 48 hrs; how it was run: as §2
# [55] = system: Cutibacterium acnes; assay: Antimicrobial activity against Propionibacterium acnes D3 after 48 hrs; how it was run: as §1
# [56] = system: Clostridioides difficile; assay: Antimicrobial activity against Clostridium difficile Z1580 after 48 hrs; how it was run: as §2
# [57] = system: Staphylococcus epidermidis; assay: Antimicrobial activity against Staphylococcus epidermidis 4 after 24 hrs; how it was run: as §1
# [58] = system: Staphylococcus aureus; assay: Antimicrobial activity against methicillin-resistant Staphylococcus aureus C1 after 24 hrs; how it was run: as §1
# [59] = system: Cutibacterium acnes; assay: Antimicrobial activity against Propionibacterium acnes C5 after 48 hrs; how it was run: as §1
# [60] = system: Clostridioides difficile; assay: Antimicrobial activity against Clostridium difficile Z1578 after 48 hrs; how it was run: as §2
# [61] = system: Acinetobacter sp.; assay: Antimicrobial activity against Acinetobacter sp.4
# [62] = system: Staphylococcus epidermidis; assay: Antimicrobial activity against Staphylococcus epidermidis 10 after 24 hrs; how it was run: as §1
# [63] = system: Staphylococcus aureus; assay: Antimicrobial activity against methicillin-resistant Staphylococcus aureus A3 after 24 hrs; how it was run: as §1
# [64] = system: Cutibacterium acnes; assay: Antimicrobial activity against Propionibacterium acnes C1 after 24 hrs; how it was run: as §1
# [65] = system: Staphylococcus epidermidis; assay: Antimicrobial activity against Staphylococcus epidermidis 8A after 24 hrs; how it was run: as §1
# [66] = system: Clostridioides difficile; assay: Antimicrobial activity against Clostridium difficile Z170 after 48 hrs; how it was run: as §2
# [67] = system: Clostridioides difficile; assay: Antimicrobial activity against Clostridium difficile Z169 after 48 hrs; how it was run: as §2
# [68] = system: Staphylococcus epidermidis; assay: Antimicrobial activity against Staphylococcus epidermidis 7A after 24 hrs; how it was run: as §1
# [69] = system: Clostridioides difficile; assay: Antimicrobial activity against Clostridium difficile Z171 after 48 hrs; how it was run: as §2
# [70] = system: Staphylococcus aureus; assay: Antimicrobial activity against epidemic methicillin-resistant Staphylococcus aureus 15 after 24 hrs; how it was run: as §1
# [71] = system: Staphylococcus aureus; assay: Antimicrobial activity against methicillin-resistant Staphylococcus aureus B3 after 24 hrs; how it was run: as §1
# [72] = system: Clostridioides difficile; assay: Antimicrobial activity against Clostridium difficile Z21 after 48 hrs; how it was run: as §2
# [73] = system: Clostridioides difficile; assay: Antimicrobial activity against Clostridium difficile Z166 after 48 hrs; how it was run: as §2
# [74] = system: Acinetobacter sp.; assay: Antimicrobial activity against Acinetobacter sp.5
# [75] = system: Clostridioides difficile; assay: Antimicrobial activity against Clostridium difficile Z1591 after 48 hrs; how it was run: as §2
# [76] = system: Clostridioides difficile; assay: Antimicrobial activity against Clostridium difficile Z168 after 48 hrs; how it was run: as §2
# [77] = system: Candida albicans; assay: Antimicrobial activity against Candida albicans 1011377
# [78] = system: Staphylococcus aureus; assay: Antimicrobial activity against methicillin-resistant Staphylococcus aureus E1 after 24 hrs; how it was run: as §1
compound,measurement,setting,value
CCNC(=S)N/N=C/C=C/c1ccc([N+](=O)[O-])o1,MIC,[1],1 µg/mL
same,MIC,[2],4 µg/mL
same,MIC,[3],4 µg/mL
same,MIC,[4],8 µg/mL
same,MIC,[5],0.125 µg/mL
same,MIC,[6],0.5 µg/mL
same,MIC,[7],1 µg/mL
same,MIC,[8],4 µg/mL
same,MIC,[9],1 µg/mL
same,MIC,[10],1 µg/mL
same,MIC,[11],128 µg/mL
same,MIC,[12],2 µg/mL
same,MIC,[13],16 µg/mL
same,MIC,[14],2 µg/mL
same,MIC,[15],2 µg/mL
same,MIC,[16],2 µg/mL
same,MIC,[17],4 µg/mL
same,MIC,[18],2 µg/mL
same,MIC,[19],128 µg/mL
same,MIC,[20],2 µg/mL
same,MIC,[21],4 µg/mL
same,MIC,[22],4 µg/mL
same,MIC,[23],0.5 µg/mL
same,MIC,[24],2 µg/mL
same,MIC,[25],128 µg/mL
same,MIC,[26],128 µg/mL
same,MIC,[27],4 µg/mL
same,MIC,[28],2 µg/mL
same,MIC,[29],2 µg/mL
same,MIC,[30],4 µg/mL
same,MIC,[31],1 µg/mL
same,MIC,[32],8 µg/mL
same,MIC,[33],8 µg/mL
same,MIC,[34],2 µg/mL
same,MIC,[35],128 µg/mL
same,MIC,[36],64 µg/mL
same,MIC,[37],4 µg/mL
same,MIC,[38],4 µg/mL
same,MIC,[39],4 µg/mL
same,MIC,[40],8 µg/mL
same,MIC,[41],4 µg/mL
same,MIC,[42],4 µg/mL
same,MIC,[43],4 µg/mL
same,MIC,[44],4 µg/mL
same,MIC,[45],8 µg/mL
same,MIC,[46],8 µg/mL
same,MIC,[47],8 µg/mL
same,MIC,[48],2 µg/mL
same,MIC,[49],128 µg/mL
same,MIC,[50],16 µg/mL
same,MIC,[51],128 µg/mL
same,MIC,[52],4 µg/mL
same,MIC,[53],4 µg/mL
same,MIC,[54],0.5 µg/mL
same,MIC,[55],4 µg/mL
same,MIC,[56],1 µg/mL
same,MIC,[57],4 µg/mL
same,MIC,[58],2 µg/mL
same,MIC,[59],32 µg/mL
same,MIC,[60],1 µg/mL
same,MIC,[61],128 µg/mL
same,MIC,[62],4 µg/mL
same,MIC,[63],4 µg/mL
same,MIC,[64],8 µg/mL
same,MIC,[65],2 µg/mL
same,MIC,[66],2 µg/mL
same,MIC,[67],2 µg/mL
same,MIC,[68],2 µg/mL
same,MIC,[69],2 µg/mL
same,MIC,[70],4 µg/mL
same,MIC,[71],4 µg/mL
same,MIC,[72],16 µg/mL
same,MIC,[73],2 µg/mL
same,MIC,[74],128 µg/mL
same,MIC,[75],1 µg/mL
same,MIC,[76],2 µg/mL
same,MIC,[77],128 µg/mL
same,MIC,[78],4 µg/mL
